The record followed here is ChEMBL document CHEMBL1121384, “Synthesis and psychoanaleptic properties of new compounds structurally related to diphenhydramine” (J Med Chem, 1980).

SMILES strings stand for the structures.

One series concerns Mus musculus. The series can be described thus: Increase of exploratory behavior of mice by administering compound perorally. Format: functional.
Conditions: not given
An outline of the steps: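 Male Swiss mice (18-20 g) were dosed orally in 0.5% carboxymethylcellulose and placed singly in photobeam boxes with two crossed beams. Beam breaks were counted over the first 5 min. ED50 is the dose raising counts by 50% over vehicle controls, fitted by least squares from four groups of 10 mice on doses spaced by ratio 2.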
In the case of `Cl.O=C(O)CCCN1CCN(CCOC(c2ccccc2)c2ccccc2)CC1`, the ED50 is 0.17 mmol/kg.
On the same count and under the same terms, the value for `Cc1ccc(C(OCCN2CCN(CCC(=O)O)CC2)c2ccccc2)cc1.O=C(O)/C=C\C(=O)O.O=C(O)/C=C\C(=O)O` (stereo not given) was 0.16 mmol/kg; that for `Cl.N#CCCN1CCN(CCOC(c2ccccc2)c2ccccc2)CC1` was 0.1 mmol/kg; that for `Cl.NC(=O)CCN1CCN(CCOC(c2ccccc2)c2ccccc2)CC1` was 0.17 mmol/kg.
`O=C(O)/C=C\C(=O)O.O=C(O)/C=C\C(=O)O.O=C(O)CCN1CCN(CCOC2c3ccccc3-c3ccccc32)CC1` displayed an ED50 of 0.23 mmol/kg.
As for `CCOC(=O)CCN1CCN(CCCOC(c2ccccc2)c2ccccc2)CC1.Cl`, it took a dose of 0.1 mmol/kg to reach the 50% effect level (ED50).
For the compound `O=C(O)/C=C\C(=O)O.O=C(O)/C=C\C(=O)O.O=C(O)CCN1CCN(CCOC(c2ccccc2)c2ccc(Cl)cc2)CC1` (stereo not given), the ED50 came out at 0.05 mmol/kg.
The same measure, in the same setting: the value for `O=C(O)/C=C\C(=O)O.O=C(O)/C=C\C(=O)O.O=C(O)CCCCN1CCN(CCOC(c2ccccc2)c2ccc(F)cc2)CC1` (stereo not given) was 0.05 mmol/kg; that for `O=C([O-])CN1CCN(CCOC(c2ccccc2)c2ccccc2)CC1.[Na+]` was 0.5 mmol/kg.
Turning to `COc1ccccc1C(OCCN1CCN(CCC(=O)O)CC1)c1ccccc1.O=C(O)/C=C\C(=O)O.O=C(O)/C=C\C(=O)O` (stereo not given), the 50% effective dose (ED50) was 0.5 mmol/kg.
Same read-out and setting: the value for `O=C(O)/C=C\C(=O)O.O=C(O)/C=C\C(=O)O.O=C(O)CCN1CCN(CCOC(c2ccccc2)c2cccc(C(F)(F)F)c2)CC1` (stereo not given) was 0.3 mmol/kg.
Regarding `O=C(O)/C=C\C(=O)O.O=C(O)/C=C\C(=O)O.O=C(O)CN1CCN(CCOC(c2ccccc2)c2ccc(F)cc2)CC1` (stereo not given), the ED50 was 0.1 mmol/kg.

Another series relates to Mus musculus. The series can be described thus: Toxicity administered perorally was measured in mice. The series is classed as organism-based. The note with it: in vivo, po. Put shortly:
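Male Swiss mice (18-20 g) were given compound orally in 0.5% carboxymethylcellulose, in groups of four at 200, 400, 800 and 1600 mg/kg. LD50 was taken from mortality; vehicle controls were included.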
The compound `O=C(CN1CCN(CCOC(c2ccccc2)c2ccccc2)CC1)N1CCN(Cc2ccc3c(c2)OCO3)CC1.O=C(O)/C=C\C(=O)O.O=C(O)/C=C\C(=O)O` yielded an LD50 of 0.7 mmol/kg.
In turn, `Cl.O=C(O)CCCN1CCN(CCOC(c2ccccc2)c2ccccc2)CC1` yielded an LD50 of 3.4 mmol/kg.
Same read-out and setting: in the case of `Cc1ccc(C(OCCN2CCN(CCC(=O)O)CC2)c2ccccc2)cc1.O=C(O)/C=C\C(=O)O.O=C(O)/C=C\C(=O)O` (stereo not given) it was 2.3 mmol/kg; in that of `Cl.N#CCCN1CCN(CCOC(c2ccccc2)c2ccccc2)CC1`, 0.7 mmol/kg.
On the same count and under the same terms, the value for `Cl.NC(=O)CCN1CCN(CCOC(c2ccccc2)c2ccccc2)CC1` was 2.1 mmol/kg; that for `O=C(O)/C=C\C(=O)O.O=C(O)/C=C\C(=O)O.O=C(O)CCN1CCN(CCOC2c3ccccc3-c3ccccc32)CC1` was 2.3 mmol/kg; that for `CCOC(=O)CCN1CCN(CCCOC(c2ccccc2)c2ccccc2)CC1.Cl` was 1.8 mmol/kg.
Compound `O=C(O)/C=C\C(=O)O.O=C(O)/C=C\C(=O)O.O=C(O)CCN1CCN(CCOC(c2ccccc2)c2ccc(Cl)cc2)CC1` (stereo not given) had an LD50 of 1.6 mmol/kg.
`O=C(O)/C=C\C(=O)O.O=C(O)/C=C\C(=O)O.O=C(O)CCCCN1CCN(CCOC(c2ccccc2)c2ccc(F)cc2)CC1` (stereo not given) came in with an LD50 of 2.2 mmol/kg.
For the compound `O=C([O-])CN1CCN(CCOC(c2ccccc2)c2ccccc2)CC1.[Na+]`, the LD50 came to 4.3 mmol/kg.
Same read-out and setting: in the case of `COc1ccccc1C(OCCN1CCN(CCC(=O)O)CC1)c1ccccc1.O=C(O)/C=C\C(=O)O.O=C(O)/C=C\C(=O)O` (stereo not given) it was 2.2 mmol/kg; in that of `O=C(O)/C=C\C(=O)O.O=C(O)/C=C\C(=O)O.O=C(O)CCN1CCN(CCOC(c2ccccc2)c2cccc(C(F)(F)F)c2)CC1` (stereo not given), 1.8 mmol/kg; in that of `O=C(O)/C=C\C(=O)O.O=C(O)/C=C\C(=O)O.O=C(O)CN1CCN(CCOC(c2ccccc2)c2ccc(F)cc2)CC1` (stereo not given), 2.8 mmol/kg.

Test system in another series: not listed separately
The series can be described thus: Ratio of LD50/ED50. The series is classed as ADME.
Conditions: not given
With `O=C(CN1CCN(CCOC(c2ccccc2)c2ccccc2)CC1)N1CCN(Cc2ccc3c(c2)OCO3)CC1.O=C(O)/C=C\C(=O)O.O=C(O)/C=C\C(=O)O`, the selectivity ratio worked out at 23.
On the same count and under the same terms, in the case of `Cc1ccc(C(OCCN2CCN(CCC(=O)O)CC2)c2ccccc2)cc1.O=C(O)/C=C\C(=O)O.O=C(O)/C=C\C(=O)O` (stereo not given) it was 14; in that of `Cl.N#CCCN1CCN(CCOC(c2ccccc2)c2ccccc2)CC1`, 7.
In the case of `Cl.NC(=O)CCN1CCN(CCOC(c2ccccc2)c2ccccc2)CC1`, the selectivity ratio worked out at 12.
The same measure, in the same setting: in the case of `O=C(O)/C=C\C(=O)O.O=C(O)/C=C\C(=O)O.O=C(O)CCN1CCN(CCOC2c3ccccc3-c3ccccc32)CC1` it was 10.
Consider `CCOC(=O)CCN1CCN(CCCOC(c2ccccc2)c2ccccc2)CC1.Cl`, for which the selectivity ratio stood at 18.
As for `O=C(O)/C=C\C(=O)O.O=C(O)/C=C\C(=O)O.O=C(O)CCN1CCN(CCOC(c2ccccc2)c2ccc(Cl)cc2)CC1` (stereo not given), the selectivity ratio is 32.
Turning to `O=C(O)/C=C\C(=O)O.O=C(O)/C=C\C(=O)O.O=C(O)CCCCN1CCN(CCOC(c2ccccc2)c2ccc(F)cc2)CC1` (stereo not given), the selectivity ratio was 40.
Same read-out and setting: the value for `O=C(O)/C=C\C(=O)O.O=C(O)/C=C\C(=O)O.O=C(O)CCN1CCN(CCOC(c2ccccc2)c2cccc(C(F)(F)F)c2)CC1` (stereo not given) was 6; that for `O=C(O)/C=C\C(=O)O.O=C(O)/C=C\C(=O)O.O=C(O)CN1CCN(CCOC(c2ccccc2)c2ccc(F)cc2)CC1` (stereo not given) was 28.

As usually defined, the ED50 is the dose that gives a 50% effect, or the effect in half of the subjects. The term LD50 denotes the dose at which mortality reaches 50%.
